Assay results published in ChEMBL document CHEMBL4425163, “Structure elucidation of anti-methicillin resistant Staphylococcus aureus (MRSA) flavonoids from balsam poplar buds” (Bioorg Med Chem, 2016).
≈ marks a conversion by molar mass, not a printed value.

What was measured:
[1] = system: Staphylococcus aureus; assay: Antibacterial activity against methicillin resistant Staphylococcus aureus clinical isolate 6 incubated […] by microdilution resazurin assay; assay type: functional
[2] = system: Staphylococcus aureus; assay: Antibacterial activity against methicillin resistant Staphylococcus aureus clinical isolate 5 incubated […] by microdilution resazurin assay; assay type: functional
[3] = system: Staphylococcus aureus; assay: Antibacterial activity against Staphylococcus aureus ATCC 25923 incubated […] by microdilution resazurin assay; assay type: functional
[4] = system: Staphylococcus aureus; assay: Antibacterial activity against methicillin resistant Staphylococcus aureus clinical isolate 1 incubated […] by microdilution resazurin assay; assay type: functional
[5] = system: Staphylococcus aureus; assay: Antibacterial activity against methicillin resistant Staphylococcus aureus clinical isolate 8 incubated […] by microdilution resazurin assay; assay type: functional
[6] = system: Staphylococcus aureus; assay: Antibacterial activity against methicillin resistant Staphylococcus aureus clinical isolate 10 incubated […] by microdilution resazurin assay; assay type: functional
[7] = system: Staphylococcus aureus; assay: Antibacterial activity against methicillin resistant Staphylococcus aureus clinical isolate 2 incubated […] by microdilution resazurin assay; assay type: functional
[8] = system: Staphylococcus aureus; assay: Antibacterial activity against methicillin resistant Staphylococcus aureus clinical isolate 7 incubated […] by microdilution resazurin assay; assay type: functional
[9] = Cytotoxicity against human WS1 cells by resazurin reduction assay; assay type: cell-based
Method in brief: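 WS1 human fibroblast line; resazurin reduction test, slightly modified from an earlier method. Etoposide served as positive control.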

[10] = system: Staphylococcus aureus; assay: Antibacterial activity against methicillin resistant Staphylococcus aureus clinical isolate 4 incubated for 7 to 14 days by microdilution resazurin assay
[11] = system: Staphylococcus aureus; assay: Antibacterial activity against methicillin resistant Staphylococcus aureus clinical isolate 3 incubated for 7 to 14 days by microdilution resazurin assay
[12] = system: Staphylococcus aureus; assay: Antibacterial activity against methicillin resistant Staphylococcus aureus clinical isolate 9 incubated […] by microdilution resazurin assay; assay type: functional
[13] = Staphylococcus aureus, isolate 6, read-out: MIC
[14] = Staphylococcus aureus, isolate 5, read-out: MIC
[15] = Staphylococcus aureus, ATCC 25923, read-out: MIC
[16] = Staphylococcus aureus, isolate 1, read-out: MIC
[17] = Staphylococcus aureus, isolate 8, read-out: MIC
[18] = Staphylococcus aureus, isolate 10, read-out: MIC
[19] = Staphylococcus aureus, isolate 2, read-out: MIC
[20] = Staphylococcus aureus, isolate 7, read-out: MIC
[21] = Staphylococcus aureus, isolate 9, read-out: MIC

Compound	MIC [1, 13] [µM]	MIC [2, 14] [µM]	MIC [3, 15] [µM]	MIC [4, 16] [µM]	MIC [5, 17] [µM]	MIC [6, 18] [µM]	MIC [7, 19] [µM]	MIC [8, 20] [µM]	IC50 ([9]; Homo sapiens, WS1) [µM]	MIC [10] [µM]	MIC [11] [µM]	MIC [12, 21] [µM]	MIC [5] [µM]	also measured
COc1ccc(CCC(=O)c2c(O)cc(O)c3c2O[C@H](c2ccc(O)cc2)CC3)cc1	> 50	> 50	> 50	> 50	> 50	> 50	> 50	> 50	> 10	> 50	> 50	> 50	–	–
O=C(CCc1ccccc1)c1c(O)cc(O)c(C/C=C/c2ccc(O)cc2)c1O	50 (≈ 19.5 µg/mL)	3 (≈ 1.17 µg/mL)	6 (≈ 2.34 µg/mL)	6 (≈ 2.34 µg/mL)	3 (≈ 1.17 µg/mL)	6 (≈ 2.34 µg/mL)	6 (≈ 2.34 µg/mL)	6 (≈ 2.34 µg/mL)	> 10	6 (≈ 2.34 µg/mL)	6 (≈ 2.34 µg/mL)	3 (≈ 1.17 µg/mL)	–	–
O=C(CCc1ccc(O)cc1)c1c(O)cc(O)c2c1O[C@@H](c1ccc(O)cc1)[C@H](C/C=C/c1ccc(O)cc1)C2	13 (≈ 7 µg/mL)	13 (≈ 7 µg/mL)	13 (≈ 7 µg/mL)	25 (≈ 13.5 µg/mL)	13 (≈ 7 µg/mL)	13 (≈ 7 µg/mL)	13 (≈ 7 µg/mL)	6 (≈ 3.23 µg/mL)	> 10	25 (≈ 13.5 µg/mL)	13 (≈ 7 µg/mL)	13 (≈ 7 µg/mL)	–	–
COc1cc(O)c(C(=O)CCc2ccc(O)cc2)c2c1CCC(c1ccc(O)cc1)O2 (stereo unspecified)	50 (≈ 21 µg/mL)	> 50	> 50	> 50	> 50	> 50	50 (≈ 21 µg/mL)	50 (≈ 21 µg/mL)	> 10	> 50	> 50	> 50	–	–
COc1ccc(CCC(=O)c2c(O)cc(O)c(C/C=C/c3ccc(O)cc3)c2O)cc1	25 (≈ 10.5 µg/mL)	13 (≈ 5.47 µg/mL)	> 50	50 (≈ 21 µg/mL)	25 (≈ 10.5 µg/mL)	25 (≈ 10.5 µg/mL)	25 (≈ 10.5 µg/mL)	25 (≈ 10.5 µg/mL)	> 10	13 (≈ 5.47 µg/mL)	13 (≈ 5.47 µg/mL)	25 (≈ 10.5 µg/mL)	–	–
O=C(CCc1ccc(O)cc1)c1c(O)cc(O)c2c1O[C@H](c1ccc(O)cc1)[C@@H](C/C=C/c1ccc(O)cc1)C2	3 (≈ 1.62 µg/mL)	3 (≈ 1.62 µg/mL)	6 (≈ 3.23 µg/mL)	3 (≈ 1.62 µg/mL)	3 (≈ 1.62 µg/mL)	3 (≈ 1.62 µg/mL)	3 (≈ 1.62 µg/mL)	3 (≈ 1.62 µg/mL)	> 10	3 (≈ 1.62 µg/mL)	3 (≈ 1.62 µg/mL)	3 (≈ 1.62 µg/mL)	–	–
COc1cc(O)c(C(=O)CCc2ccc(O)cc2)c(O)c1C/C=C/c1ccc(O)cc1	50 (≈ 21 µg/mL)	50 (≈ 21 µg/mL)	> 50	> 50	50 (≈ 21 µg/mL)	50 (≈ 21 µg/mL)	50 (≈ 21 µg/mL)	50 (≈ 21 µg/mL)	> 10	50 (≈ 21 µg/mL)	50 (≈ 21 µg/mL)	> 50	–	–
COc1ccc(CCC(=O)c2c(O)cc(O)c3c2O[C@@H](c2ccc(O)cc2)CC3)cc1	25 (≈ 10.5 µg/mL)	13 (≈ 5.47 µg/mL)	25 (≈ 10.5 µg/mL)	13 (≈ 5.47 µg/mL)	13 (≈ 5.47 µg/mL)	25 (≈ 10.5 µg/mL)	13 (≈ 5.47 µg/mL)	13 (≈ 5.47 µg/mL)	> 10	25 (≈ 10.5 µg/mL)	13 (≈ 5.47 µg/mL)	13 (≈ 5.47 µg/mL)	–	–
COc1ccc(CCC(=O)c2c(O)c3c(c4c2OC(c2ccc(O)cc2)C(C/C=C/c2ccc(O)cc2)C4)OC(c2ccc(O)cc2)C(C/C=C/c2ccc(O)cc2)C3)cc1 (racemic)	> 50	> 50	> 50	> 50	> 50	> 50	> 50	> 50	> 10	> 50	> 50	> 50	–	–
O=C(CCc1ccccc1)c1c(O)c2c(c3c1OC(c1ccc(O)cc1)C(C/C=C/c1ccc(O)cc1)C3)OC(c1ccc(O)cc1)C(C/C=C/c1ccc(O)cc1)C2 (racemic; form 1)	> 50	> 50	–	> 50	> 50	> 50	> 50	> 50	–	> 50	> 50	> 50	–	IC50 [9]: 2.3 µM
O=C(CCc1ccccc1)c1c(O)c2c(c3c1OC(c1ccc(O)cc1)C(C/C=C/c1ccc(O)cc1)C3)OC(c1ccc(O)cc1)C(C/C=C/c1ccc(O)cc1)C2 (racemic; form 2)	–	–	> 50	–	–	–	–	–	–	–	–	–	–	IC50 [9]: > 10 µM
O=C(CCc1ccccc1)c1c(O)cc(O)c2c1OC(c1ccc(O)cc1)CC2 (single isomer, unassigned; (+))	–	–	6 (≈ 2.34 µg/mL)	–	–	–	–	–	–	–	–	–	13 (≈ 5.08 µg/mL)	MIC [1]: 25 µM (≈ 9.76 µg/mL); MIC [4]: 13 µM (≈ 5.08 µg/mL); MIC [7]: 13 µM (≈ 5.08 µg/mL)
O=C(CCc1ccccc1)c1c(O)cc(O)c2c1OC(c1ccc(O)cc1)C(O)C2 (stereo in doubt; (+)-15)	–	–	25 (≈ 10.2 µg/mL)	–	–	–	–	–	–	–	–	–	25 (≈ 10.2 µg/mL)	MIC [1]: 25 µM (≈ 10.2 µg/mL); MIC [4]: 25 µM (≈ 10.2 µg/mL); MIC [12]: 25 µM (≈ 10.2 µg/mL)
COc1ccc(CCC(=O)c2c(O)cc(O)c3c2OC(c2ccc(O)cc2)C(O)C3)cc1 (stereo in doubt; (+)-16)	–	–	25 (≈ 10.9 µg/mL)	–	–	–	–	–	–	–	–	–	50 (≈ 21.8 µg/mL)	MIC [2]: >50 µM; MIC [4]: >50 µM; MIC [6]: >50 µM; MIC [7]: 50 µM (≈ 21.8 µg/mL)
O=C(CCc1ccccc1)c1c(O)cc2c(c1O)CC(O)C(c1ccc(O)cc1)O2 (stereo in doubt; (+)-17)	–	–	50 (≈ 20.3 µg/mL)	–	–	–	–	–	–	–	–	–	50 (≈ 20.3 µg/mL)	MIC [6]: >50 µM; MIC [8]: 50 µM (≈ 20.3 µg/mL)
O=C(CCc1ccccc1)c1c(O)cc(O)c2c1OC(c1ccc(O)cc1)CC2 (stereo in doubt; (-)-12)	13 (≈ 5.08 µg/mL)	6 (≈ 2.34 µg/mL)	–	–	–	13 (≈ 5.08 µg/mL)	–	6 (≈ 2.34 µg/mL)	> 10	–	6 (≈ 2.34 µg/mL)	13 (≈ 5.08 µg/mL)	6 (≈ 2.34 µg/mL)	MIC [4]: 6 µM (≈ 2.34 µg/mL); MIC [7]: 6 µM (≈ 2.34 µg/mL)
O=C(CCc1ccccc1)c1c(O)cc(O)c2c1OC(c1ccc(O)cc1)C(O)C2 (stereo in doubt; (-)-15)	50 (≈ 20.3 µg/mL)	25 (≈ 10.2 µg/mL)	–	50 (≈ 20.3 µg/mL)	50 (≈ 20.3 µg/mL)	25 (≈ 10.2 µg/mL)	25 (≈ 10.2 µg/mL)	25 (≈ 10.2 µg/mL)	> 10	50 (≈ 20.3 µg/mL)	50 (≈ 20.3 µg/mL)	50 (≈ 20.3 µg/mL)	–	–
COc1ccc(CCC(=O)c2c(O)cc(O)c3c2OC(c2ccc(O)cc2)C(O)C3)cc1 (stereo in doubt; (-)-16)	50 (≈ 21.8 µg/mL)	–	–	50 (≈ 21.8 µg/mL)	> 50	25 (≈ 10.9 µg/mL)	25 (≈ 10.9 µg/mL)	25 (≈ 10.9 µg/mL)	> 10	–	25 (≈ 10.9 µg/mL)	50 (≈ 21.8 µg/mL)	–	MIC [2]: 13 µM (≈ 5.67 µg/mL)
GENTAMICIN	–	–	–	–	–	–	–	–	–	–	–	–	0.09	MIC [1]: 0.05 µM; MIC [2]: 0.08 µM; MIC [3]: 0.03 µM; MIC [4]: 0.05 µM; MIC [6]: 0.07 µM; MIC [7]: 0.04 µM; MIC [8]: 0.07 µM; MIC [12]: 0.07 µM
